In experiment [1] the target is C-C chemokine receptor type 5 (Homo sapiens, UniProt P51681). Briefly: Inhibitory concentration for displacement of [125I]-MIP-1 alpha from recombinant human CC chemokine receptor 5 (CCR5) expressed in CHO cell. The experiment is classed as cell-based. In outline: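 Competitive binding to CCR5 on CHO cell membranes, read as displacement of [125I]-labeled MIP-1α. IC50 values are means of triplicate determinations. Standard errors were normally <15% within an assay. Assay-to-assay variation was within ±2-fold, judged from a standard compound.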

Experiment [2] concerns HeLa. Briefly: Antiviral activities in a cell culture HIV-1 infectivity inhibition assay using HeLa cells. Type of experiment: functional. To be noted: Homo sapiens.
In experiment [3] the test system is HeLa. The experiment in a line: Antiviral activities in a cell culture HIV-1 infectivity inhibition assay using HeLa cells plus 50% normal human serum. The experiment is classed as functional.

SMILES strings stand for the structures.

C-C chemokine receptor type 5, sequence (P51681 whole entry): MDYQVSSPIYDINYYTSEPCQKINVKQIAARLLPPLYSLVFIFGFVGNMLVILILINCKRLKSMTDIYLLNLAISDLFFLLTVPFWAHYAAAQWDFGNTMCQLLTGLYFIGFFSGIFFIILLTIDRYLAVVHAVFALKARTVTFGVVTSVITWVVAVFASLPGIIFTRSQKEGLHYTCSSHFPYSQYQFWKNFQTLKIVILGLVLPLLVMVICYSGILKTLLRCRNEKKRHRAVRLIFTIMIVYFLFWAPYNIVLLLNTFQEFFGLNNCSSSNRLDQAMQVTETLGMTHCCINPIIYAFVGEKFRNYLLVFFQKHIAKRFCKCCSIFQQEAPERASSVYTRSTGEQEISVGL

The IC50 is the concentration at which inhibition is half-maximal. One may read the IC90 as the concentration needed for an effect of 90%. With `CCn1nc(Cc2ccc3c(c2)OCO3)cc1C1CCN(C[C@H]2CN([C@@H](C(=O)O)C(C)(C)C)C[C@@H]2c2cccc(F)c2)CC1`, the half-inhibitory concentration (IC50) in experiment [1] worked out at 0.7 nM. Also, the IC90 was under 0.14 nM with HeLa [2] and 33 nM in the experiment with HeLa [3].

Take `CCOc1ccc(Cc2cc(C3CCN(C[C@H]4CN([C@@H](C(=O)O)C(C)C)C[C@@H]4c4cccc(F)c4)CC3)n(CC)n2)cc1F`: in experiment [1], the IC50 was 0.4 nM. In addition, the IC90 in the experiment with HeLa [2] is under 0.14 nM; in the experiment on HeLa [3], 100 nM.

For `CCn1nc(Cc2cc(F)cc(F)c2)cc1C1CCN(C[C@H]2CN([C@@H](C(=O)O)C3CCCCC3)C[C@@H]2c2cccc(F)c2)CC1`, the IC50 in experiment [1] came out at 0.9 nM. Also, the values for the 90% effect concentration (IC90) in the experiment with HeLa [2] and with HeLa [3] were under 0.14 nM and 11 nM, respectively.

Turning to `CCCCOc1ccc(Cc2cc(C3CCN(C[C@H]4CN([C@@H](C(=O)O)C5CCCCC5)C[C@@H]4c4cccc(F)c4)CC3)n(CC)n2)cc1`, the IC50 in experiment [1] was found to be 0.8 nM. Further, the concentration for an effect of 90% (IC90) was determined as 0.4 nM in the experiment on HeLa [2] and 33 nM in the experiment on HeLa [3].

With `CCn1nc(Cc2ccc(O)cc2)cc1C1CCN(C[C@H]2CN([C@@H](C(=O)O)C3CCCCC3)C[C@@H]2c2cccc(F)c2)CC1`, the IC50 in experiment [1] came out at 0.5 nM. Besides, the IC90 is 11 nM in the experiment with HeLa [2] and 33 nM with HeLa [3].

Take `CC[C@@H](C)[C@H](C(=O)O)N1C[C@H](CN2CCC(c3cc(Cc4cccc5ccccc45)nn3CC)CC2)[C@@H](c2cccc(F)c2)C1`: the IC50 in experiment [1] came to 0.2 nM. Besides, the IC90 with HeLa [2] is under 0.14 nM; in the experiment with HeLa [3], 33 nM.

Consider `CCn1nc(Cc2ccc(Cl)cc2)cc1C1CCN(C[C@H]2CN([C@@H](C(=O)O)C3CCCCC3)C[C@@H]2c2cccc(F)c2)CC1`, for which, in experiment [1], the IC50 was 0.9 nM. Moreover, the results for the IC90 with HeLa [2] and in the experiment with HeLa [3] were 0.4 nM and 100 nM, respectively.

Consider `CC[C@H](C)[C@H](C(=O)O)N1C[C@H](CN2CCC(c3cc(Cc4ccc(Oc5ccccc5)cc4)nn3CC)CC2)[C@@H](c2cccc(F)c2)C1`, for which the IC50 in experiment [1] stood at 0.4 nM. The concentration for an effect of 90% (IC90) in the experiment on HeLa [2] is 1.2 nM; in the experiment on HeLa [3], 100 nM.

In the case of `CC[C@H](C)[C@H](C(=O)O)N1C[C@H](CN2CCC(c3cc(Cc4ccc(C#N)cc4)nn3CC)CC2)[C@@H](c2cccc(F)c2)C1`, in experiment [1], the IC50 was 1.3 nM. The IC90 in the experiment with HeLa [2] was under 0.14 nM; in the experiment with HeLa [3], 3.7 nM.

Take `CCn1nc(Cc2cccnc2)cc1C1CCN(C[C@H]2CN([C@@H](C(=O)O)C(C)C)C[C@@H]2c2cccc(F)c2)CC1`: in experiment [1], the IC50 was determined as 13.1 nM. For the same compound, the results for the 90% effect concentration (IC90) in the experiment on HeLa [2] and with HeLa [3] were 11 nM and 300 nM, respectively.

Consider `CC[C@@H](C)[C@H](C(=O)O)N1C[C@H](CN2CCC(c3cc(Cc4ccc(OC)c(OC)c4)nn3CC)CC2)[C@@H](c2cccc(F)c2)C1`, for which, in experiment [1], the IC50 came out at 2.6 nM. The 90% effect concentration (IC90) with HeLa [2] was found to be 0.4 nM; with HeLa [3] it was 33 nM.

With `CCOc1ccc(Cc2cc(C3CCN(C[C@H]4CN([C@@H](C(=O)O)C(C)(C)C)C[C@@H]4c4cccc(F)c4)CC3)n(CC)n2)cc1F`, in experiment [1], the IC50 was found to be 0.7 nM. Also, the IC90 is under 0.14 nM in the experiment on HeLa [2] and 11 nM with HeLa [3].

As for `CC[C@@H](C)[C@H](C(=O)O)N1C[C@H](CN2CCC(c3cc(Cc4ccc(OCc5ccccc5)cc4)nn3CC)CC2)[C@@H](c2cccc(F)c2)C1`, in experiment [1], the IC50 was 0.5 nM. Also, the IC90 worked out at 3.7 nM in the experiment with HeLa [2] and 100 nM with HeLa [3].

For the compound `CCCOc1ccc(Cc2cc(C3CCN(C[C@H]4CN([C@@H](C(=O)O)C(C)(C)C)C[C@@H]4c4cccc(F)c4)CC3)n(CC)n2)cc1`, the half-maximal inhibitory concentration (IC50) in experiment [1] was 0.8 nM. For the same compound, the IC90 in the experiment on HeLa [2] is 0.4 nM; with HeLa [3], 300 nM.

For the compound `CCn1nc(Cc2cccc(C#N)c2)cc1C1CCN(C[C@H]2CN([C@@H](C(=O)O)C(C)(C)C)C[C@@H]2c2cccc(F)c2)CC1`, the IC50 in experiment [1] was found to be 1 nM. Besides, the figures for the IC90 in the experiment on HeLa [2] and in the experiment on HeLa [3] were under 0.14 nM and 11 nM, respectively.

As for `CCOc1cccc(Cc2cc(C3CCN(C[C@H]4CN([C@@H](C(=O)O)C(C)(C)C)C[C@@H]4c4cccc(F)c4)CC3)n(CC)n2)c1`, the concentration for half-maximal inhibition (IC50) in experiment [1] came to 0.4 nM. Moreover, the figures for the 90% effect concentration (IC90) with HeLa [2] and in the experiment with HeLa [3] were under 0.14 nM and 100 nM, respectively.

`CCn1nc(Cc2ccc(Cl)cc2)cc1C1CCN(C[C@H]2CN([C@@H](C(=O)O)C(C)C)C[C@@H]2c2cccc(F)c2)CC1`: in experiment [1], the IC50 was 1.3 nM. The IC90 in the experiment with HeLa [2] was found to be 3.7 nM; in the experiment on HeLa [3], 300 nM.

Take `CCCOc1ccc(Cc2cc(C3CCN(C[C@H]4CN([C@@H](C(=O)O)C5CCCCC5)C[C@@H]4c4cccc(F)c4)CC3)n(CC)n2)cc1`: in experiment [1], the IC50 was found to be 0.7 nM. For the same compound, the IC90 is 1.2 nM with HeLa [2] and 100 nM in the experiment with HeLa [3].

In the case of `CC[C@H](C)[C@H](C(=O)O)N1C[C@H](CN2CCC(c3cc(Cc4cccc5ccccc45)nn3CC)CC2)[C@@H](c2cccc(F)c2)C1`, the IC50 in experiment [1] stood at 0.4 nM. The IC90 in the experiment with HeLa [2] was under 0.14 nM; in the experiment on HeLa [3], 11 nM.

With `CC[C@H](C)[C@H](C(=O)O)N1C[C@H](CN2CCC(c3cc(Cc4ccc(OCc5ccccc5)cc4)nn3CC)CC2)[C@@H](c2cccc(F)c2)C1`, the IC50 in experiment [1] turned out to be 0.7 nM. Moreover, the IC90 was 3.7 nM in the experiment on HeLa [2] and 300 nM in the experiment with HeLa [3].

Consider `CCn1nc(Cc2ccc(S(=O)(=O)c3ccccc3)cc2)cc1C1CCN(C[C@H]2CN([C@@H](C(=O)O)C3CCCCC3)C[C@@H]2c2cccc(F)c2)CC1`, for which the half-maximal inhibitory concentration (IC50) in experiment [1] was found to be 0.8 nM. Further, the IC90 in the experiment on HeLa [2] stood at 0.4 nM; in the experiment on HeLa [3] it was 33 nM.

With `CCOc1ccc(Cc2cc(C3CCN(C[C@H]4CN([C@@H](C(=O)O)C5CCCCC5)C[C@@H]4c4cccc(F)c4)CC3)n(CC)n2)cc1`, the IC50 in experiment [1] worked out at 1 nM. Moreover, the values for the IC90 in the experiment on HeLa [2] and with HeLa [3] were under 0.14 nM and 33 nM, respectively.

As for `CCn1nc(Cc2ccc(F)cc2F)cc1C1CCN(C[C@H]2CN([C@@H](C(=O)O)C3CCCCC3)C[C@@H]2c2cccc(F)c2)CC1`, in experiment [1], the IC50 is 1.5 nM. In addition, the results for the IC90 in the experiment on HeLa [2] and in the experiment with HeLa [3] were 0.4 nM and 33 nM, respectively.

In the case of `CCn1nc(Cc2ccc(Oc3ccccc3)cc2)cc1C1CCN(C[C@H]2CN([C@@H](C(=O)O)C(C)(C)C)C[C@@H]2c2cccc(F)c2)CC1`, the IC50 in experiment [1] was 0.4 nM. Also, the IC90 worked out at 3.7 nM in the experiment with HeLa [2] and 300 nM in the experiment with HeLa [3].

Regarding `CCn1nc(Cc2ccc(OC(F)F)cc2)cc1C1CCN(C[C@H]2CN([C@@H](C(=O)O)C(C)(C)C)C[C@@H]2c2cccc(F)c2)CC1`, the 50% inhibitory concentration (IC50) in experiment [1] was determined as 0.5 nM. Further, the IC90 with HeLa [2] is under 0.14 nM; in the experiment on HeLa [3], 11 nM.

In the case of `CCn1nc(Cc2ccc(C#N)cc2)cc1C1CCN(C[C@H]2CN([C@@H](C(=O)O)C3CCCCC3)C[C@@H]2c2cccc(F)c2)CC1`, the IC50 in experiment [1] was found to be 1.7 nM. The figures for the IC90 in the experiment with HeLa [2] and in the experiment with HeLa [3] were 0.4 nM and 11 nM, respectively.

Regarding `CCn1nc(Cc2ccc(F)c(F)c2)cc1C1CCN(C[C@H]2CN([C@@H](C(=O)O)C(C)C)C[C@@H]2c2cccc(F)c2)CC1`, in experiment [1], the 50% inhibitory concentration (IC50) worked out at 1.1 nM. The IC90 in the experiment with HeLa [2] is 3.7 nM; in the experiment with HeLa [3] it was 300 nM.

Regarding `CCn1nc(Cc2ccc3ccccc3c2)cc1C1CCN(C[C@H]2CN([C@@H](C(=O)O)C(C)(C)C)C[C@@H]2c2cccc(F)c2)CC1`, the IC50 in experiment [1] is 0.2 nM. The results for the IC90 in the experiment with HeLa [2] and with HeLa [3] were under 0.14 nM and 100 nM, respectively.

On to `CCn1nc(Cc2cccc(C#N)c2)cc1C1CCN(C[C@H]2CN([C@@H](C(=O)O)C(C)C)C[C@@H]2c2cccc(F)c2)CC1`, for which the IC50 in experiment [1] stood at 1.7 nM. Also, the IC90 with HeLa [2] is 3.7 nM; with HeLa [3] it was 100 nM.

The values are drawn from ChEMBL document CHEMBL1147446, “Antagonists of human CCR5 receptor containing 4-(pyrazolyl)piperidine side chains. Part 3: SAR studies on the benzylpyrazole segment” (Bioorg Med Chem Lett, 2004).
